Experimental data collected from several papers.
Target: BMP-2-inducible protein kinase (BMP2K, Homo sapiens, UniProt Q9NSY1)

Structure (SMILES)	observed	method	concentration	remaining binding [%]
C[C@H]1CCN(c2nccc(-c3cnn4ncccc34)n2)C1	binding	–	1 µM	83
FC(F)(F)Oc1cccc(-c2cnc3ccc(-c4ccncc4)nn23)c1	binding	competition with immobilised ligand	5 µM	8.3
CNC(=O)Nc1ccc2c(c1)CC[C@@]21OC(=O)N(CC(=O)N(Cc2ccc(F)cc2)[C@@H](C)C(F)(F)F)C1=O	cell-free assay	competition with immobilised ligand	1 µM	98
O=C(NCC1CCOCC1)c1n[nH]cc1NC(=O)c1c(F)cccc1F	binding	competition with immobilised ligand	1 µM	81
O=C(c1ccc(Nc2ncc(Cl)c(-c3cc4ccccc4s3)n2)cc1)N1CCC(N2CCCC2)CC1	binding	competition with immobilised ligand	1 µM	0
CN(C)c1ncnc(-c2ccc3nc(Nc4cc(CN5CCN(C(=O)CC(F)(F)F)CC5)ccn4)[nH]c3c2)c1Cl	cell-free assay	competition with immobilised ligand	1 µM	100
COc1ccnn2ncc(-c3ccnc(N(C)C)n3)c12	binding	–	1 µM	100
COc1cc(-c2cn(C3CCc4c(F)cccc4N(CC(F)(F)F)C3=O)nn2)ccc1-n1cnc(C)c1 (stereo not shown)	cell-free assay	competition with immobilised ligand	1 µM	100
C[C@@H](c1ccc(-n2cnc3c(N)ncnc32)cc1)N1CCc2nn(C)c(Cc3ccccc3)c2C1=O	binding	competition with immobilised ligand	0.1 µM	84
CN(C)c1nccc(-c2cnc3ncccn23)n1	binding	–	1 µM	100
O=C(c1ccc(Nc2ncc(Cl)c(-c3ccc(Cl)s3)n2)cc1)N1CCC(N2CCCC2)CC1	binding	competition with immobilised ligand	1 µM	0.1
F[C@@H]1CCN(c2nccc(-c3cnn4ncccc34)n2)C1	binding	–	1 µM	100
Cc1nc(N2CC[C@@H](O)C2)ncc1-c1cc(C(F)(F)F)cc2[nH]ncc12	binding	competition with immobilised ligand	1 µM	100
COc1cnc(Nc2cccc(S(N)(=O)=O)c2)nc1N1CCN(c2ccccc2)C(=O)C1	binding	competition with immobilised ligand	1 µM	80
COc1ncc2cc3ccccc3nc2c1C#N	cell-free assay	competition with immobilised ligand	5 µM	100
N[C@@H]1CCN(c2nccc(-c3cnn4ncccc34)n2)C1	binding	–	1 µM	100
O=C(c1ccc(Nc2nccc(-c3cc4ccccc4s3)n2)cc1)N1CCC(N2CCCC2)CC1	binding	competition with immobilised ligand	1 µM	0.5
O=C1NC(c2ccccn2)Sc2ccccc21 (stereo not shown)	cell-free assay	competition with immobilised ligand	1 µM	88
C=CC(=O)N1CCC(C(=O)NCC(=O)N2CCN(c3nc(-c4cnc(N)nc4C(F)F)nc(N4CCOCC4)n3)CC2)CC1	binding	competition with immobilised ligand	1 µM	94
COc1cnc(Nc2cccc(S(N)(=O)=O)c2)nc1N1CCN(c2ccccc2)CC1	binding	competition with immobilised ligand	1 µM	57
CCC(=O)N[C@@H]1CC[C@H](C(=O)N(C)c2ccc(-c3nc4ccccc4o3)cc2)C1	cell-free assay	competition with immobilised ligand	1 µM	100
Cc1cnn2ncc(-c3ccnc(N(C)C)n3)c2c1	binding	–	1 µM	80
